Experimental findings from ChEMBL document CHEMBL3865797, “Design, synthesis and biological evaluation of berberine-benzimidazole hybrids as new type of potentially DNA-targeting antimicrobial agents” (Eur J Med Chem, 2016) are described below.

Calls of active or inactive are those of the source. The calls are words filed in the database; no cut-off is given here.

The test system of assay [1] is Staphylococcus aureus. Briefly: Antibacterial activity against Staphylococcus aureus ATCC 25923 measured after 24 hrs by two-fold serial dilution method. In kind it is functional. The conditions noted are these: ATCC 25923, 24 h. Summed up: (§1)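 MIC by two-fold serial broth microdilution in 96-well plates, following NCCLS recommendations. Chloromycin, norfloxacin and fluconazole serve as reference drugs. The MIC is read as the lowest concentration that inhibits growth, in µg/mL.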

For assay [2], the system named is Staphylococcus aureus. The experiment in a line: Antibacterial activity against methicillin-resistant Staphylococcus aureus N315 measured after 24 hrs by two-fold serial dilution method. The class given is functional. The conditions noted are these: N315, 24 h. In outline:
(§2)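 Two-fold serial dilution in 96-well microtest plates following NCCLS guidance (micro broth dilution). Chloromycin and norfloxacin serve as positive controls. MIC is reported in µg/mL.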

Assay [3] concerns Bacillus subtilis. Briefly: Antibacterial activity against Bacillus subtilis measured after 24 hrs by two-fold serial dilution method. In kind it is functional. In outline: as §1
Assay [4] has as its system Micrococcus luteus. The experiment in a line: Antibacterial activity against Micrococcus luteus ATCC 4698 measured after 24 hrs by two-fold serial dilution method. In kind it is functional. The conditions noted are these: NCTC 2665, 24 h. In outline: as §1
In assay [5] the test system is Proteus vulgaris. Briefly: Antibacterial activity against Bacillus proteus ATCC 13315 measured after 24 hrs by two-fold serial dilution method. In kind it is functional. The conditions noted are these: ATCC 13315, 24 h. Summed up: as §1
The subject of assay [6] is Escherichia coli. Briefly: Antibacterial activity against Escherichia coli JM109 measured after 24 hrs by two-fold serial dilution method. The class given is functional. The conditions noted are these: JM109, 24 h. Summed up: as §1
For assay [7], the system named is Pseudomonas aeruginosa. Briefly: Antibacterial activity against Pseudomonas aeruginosa measured after 24 hrs by two-fold serial dilution method. The class given is functional. In outline:
as §1

Assay [8] concerns Salmonella typhi. The experiment in a line: Antibacterial activity against Salmonella typhi measured after 24 hrs by two-fold serial dilution method. The class given is functional, Salmonella enterica subsp. enterica serovar Typhi. The following applies: Salmonella enterica. In outline: as §2
The subject of assay [9] is Candida albicans. The experiment in a line: Antifungal activity against Candida albicans ATCC 76615 measured after 24 hrs by two-fold serial dilution method. The class given is functional. The following applies: ATCC 76615, 24 h. Summed up: as §1
Assay [10] can be described thus: Antifungal activity against Candida utilis measured after 24 hrs by two-fold serial dilution method. In kind it is functional. The conditions noted are these: Cyberlindnera jadinii. Summed up: as §1
The nature of assay [11]: Antifungal activity against Saccharomyces cerevisiae measured after 24 hrs by two-fold serial dilution method. The class given is functional. Summed up: as §1
For assay [12], the system named is Aspergillus flavus. The experiment in a line: Antifungal activity against Aspergillus flavus measured after 24 hrs by two-fold serial dilution method. In kind it is functional. In outline:
as §1

Assay [13] deals with Escherichia coli. The experiment in a line: Induction of Escherichia coli supercoiled pET-28a DNA cleavage measured at 0.1 mM after 5 hrs by agarose gel electrophoresis method.
The test system of assay [14] is Staphylococcus aureus. The experiment in a line: Induction of membrane permeabilization in methicillin-resistant Staphylococcus aureus N315 at 12 times MIC by propidium iodide staining-based fluorescence analysis. The class given is functional. Summed up: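 Cells are exposed to the agent at 12 × MIC, then stained with propidium iodide. The dye enters only cells with compromised membranes and fluoresces on binding DNA, so fluorescence serves as the permeabilization read-out.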

Assay [15] deals with Escherichia coli. Briefly: Induction of membrane permeabilization in Escherichia coli DH52 at 12 times MIC by propidium iodide staining-based fluorescence analysis. The class given is functional. Summed up: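 Propidium iodide uptake measured by fluorescence in E. coli DH52 exposed to agent at 12 × MIC. The dye enters bacteria with compromised membranes and fluoresces on binding DNA.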

The species entered for assay [16] is Bos taurus. Briefly: Binding affinity to calf thymus DNA assessed as hypochromic effect by UV-vis spectroscopy.
For assay [17], the species on record is Bos taurus. Briefly: Binding affinity to calf thymus DNA assessed as increase in maximum absorption peak at 260 nm by UV-vis spectroscopy. In outline: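 Absorption spectra of DNA recorded at pH 7.4 and 298 K with increasing concentrations of added agent. Absorbance at 260 nm of the complex is compared with the summed absorbance of free DNA and free agent.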

For assay [18], the species on record is Bos taurus. Briefly: Binding affinity to calf thymus DNA by UV-vis spectroscopy.
The species named for assay [19] is Bos taurus. The experiment in a line: Binding affinity to calf thymus DNA assessed as DNA intercalation by neutral red dye based UV-vis spectroscopy.

Broadly, the MIC is the lowest concentration that inhibits growth of the organism. The MIC80 is an inhibitory concentration at the 80% level, which refers to growth in some studies and to a panel of isolates in others. Take `CCCCCCCn1c(COc2c(OC)ccc3cc4[n+](cc23)CCc2cc3c(cc2-4)OCO3)nc2ccccc21.[Cl-]`: the MIC stood at 4 µg/mL in assay [1]; 8 µg/mL in [2]; 32 µg/mL in assay [3]; 64 µg/mL in assay [4]; 512 µg/mL in assay [5]; 4 µg/mL in assay [6]. The figures for the MIC in assay [7] and in assay [8] were 16 µg/mL and 2 µg/mL, respectively. Besides, the MIC80 in assay [9] amounted to 4 µg/mL; in assay [10], 8 µg/mL; in assay [11], 512 µg/mL; in [12] it was 32 µg/mL. Further, the Activity result in assay [13] and in assay [17] was “Dose-dependent effect” each time. Besides, the result in assay [14], in assay [15], in assay [16] and in assay [19] was Active. This compound also showed a K in [18] of 4.12 ×10⁴ L/mol.

For `COc1ccc2cc3[n+](cc2c1OCc1nc2ccc(F)cc2[nH]1)CCc1cc2c(cc1-3)OCO2.[Cl-]`, the MIC was determined as 8 µg/mL in assay [1]; 512 µg/mL in [2]; 256 µg/mL in assay [3]; 16 µg/mL in assay [4]; 16 µg/mL in assay [5]; 32 µg/mL in assay [6]. Besides, the MIC in assay [7] stood at 256 µg/mL; in [8], 16 µg/mL. Besides, the MIC80 in assay [9] is 512 µg/mL; in assay [10], 64 µg/mL; in assay [11], 256 µg/mL; in [12], 32 µg/mL.

On to `CCCCCn1c(COc2c(OC)ccc3cc4[n+](cc23)CCc2cc3c(cc2-4)OCO3)nc2ccccc21.[Cl-]`, for which the MIC is 64 µg/mL in assay [1]; 16 µg/mL in assay [2]; 32 µg/mL in [3]; 32 µg/mL in assay [4]; 128 µg/mL in [5]; 128 µg/mL in [6]. For the same compound, the results for the MIC in assay [7] and in assay [8] were 64 µg/mL and 4 µg/mL, respectively. In addition, the MIC80 was found to be 32 µg/mL in [9], 8 µg/mL in assay [10], 512 µg/mL in [11] and 16 µg/mL in assay [12].

For the compound `COc1ccc2cc3[n+](cc2c1OCc1nc2ccccc2n1Cc1ccc(F)cc1)CCc1cc2c(cc1-3)OCO2.[Cl-]`, the MIC came to 512 µg/mL in [1]; 512 µg/mL in assay [2]; 512 µg/mL in assay [3]; 512 µg/mL in assay [4]; 32 µg/mL in assay [5]; 512 µg/mL in assay [6]. Further, the values for the MIC in assay [7] and in assay [8] were 512 µg/mL and 8 µg/mL, respectively. Also, the MIC80 in assay [9] was determined as 512 µg/mL; in assay [10], 8 µg/mL; in [11], 256 µg/mL; in [12], 16 µg/mL.

For the compound `CCCCCCCCCCCCn1c(COc2c(OC)ccc3cc4[n+](cc23)CCc2cc3c(cc2-4)OCO3)nc2ccccc21.[Cl-]`, the MIC in [1] stood at 8 µg/mL; in [2], 128 µg/mL; in [3], 512 µg/mL; in [4], 128 µg/mL; in [5], 512 µg/mL; in assay [6] it was 16 µg/mL. Moreover, the figures for the minimum inhibitory concentration (MIC) in [7] and in assay [8] were 512 µg/mL and 8 µg/mL, respectively. Besides, the MIC80 in assay [9] is 16 µg/mL; in assay [10], 16 µg/mL; in assay [11], 512 µg/mL; in assay [12], 128 µg/mL.

On to `CCCn1c(COc2c(OC)ccc3cc4[n+](cc23)CCc2cc3c(cc2-4)OCO3)nc2ccccc21.[Cl-]`, for which the MIC in assay [1] came out at 128 µg/mL; in assay [2], 4 µg/mL; in assay [3], 64 µg/mL; in [4] it was 32 µg/mL; in assay [5], 256 µg/mL; in [6] it was 256 µg/mL. The MIC in assay [7] amounted to 64 µg/mL; in assay [8], 4 µg/mL. The MIC80 in [9] was determined as 64 µg/mL; in assay [10], 16 µg/mL; in assay [11] it was 512 µg/mL; in [12] it was 16 µg/mL.

`COc1ccc2cc3[n+](cc2c1OCc1nc2ccccc2n1Cc1ccc(Cl)cc1)CCc1cc2c(cc1-3)OCO2.[Cl-]`: the MIC in assay [1] amounted to 32 µg/mL; in assay [2] it was 512 µg/mL; in assay [3] it was 512 µg/mL; in [4] it was 8 µg/mL; in assay [5] it was 8 µg/mL; in assay [6] it was 2 µg/mL. Further, the MIC in [7] came to 512 µg/mL; in [8], 2 µg/mL. Besides, the MIC80 in assay [9] is 512 µg/mL; in [10] it was 4 µg/mL; in assay [11], 512 µg/mL; in [12], 4 µg/mL.

As for `COc1ccc2cc3[n+](cc2c1OCc1nc2ccccc2n1Cc1cccc(F)c1)CCc1cc2c(cc1-3)OCO2.[Cl-]`, the MIC in assay [1] is 512 µg/mL; in assay [2], 512 µg/mL; in assay [3], 512 µg/mL; in [4] it was 16 µg/mL; in [5], 128 µg/mL; in [6], 512 µg/mL. Moreover, the MIC in assay [7] and in [8] was 256 µg/mL each time. Also, the MIC80 in [9] is 512 µg/mL; in assay [10] it was 8 µg/mL; in assay [11] it was 256 µg/mL; in assay [12], 32 µg/mL.
